# ChEMBL document CHEMBL1122138, “Fluorinated retinoic acids and their analogues. 3. Synthesis and biological activity of aromatic 6-fluoro analogues” (1982)
# Experiments:
# Format in all cases: functional
# Mus musculus [1] = species on record: Mus musculus; test: Hypervitaminosis A dose, a measure of toxicity, in mice was determined
# Procedure, shortened: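 Mice received retinoid suspended in water with 0.1% carboxymethylcellulose and 0.01% Triton X-100. Dosing was ip daily Mon–Fri in week 1 and Mon–Thu in week 2. Symptoms were scored one day after the last injection: weight loss, skin redness/scaling, hair loss, nose/mouth mucosal changes, bone fractures. The value is the lowest daily dose at which 2 of 3 mice show one or more symptoms.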
# Mus musculus [2] = test: Antipapilloma activity was measured in mice as percentage effect by ip administration at the dose of 10 mg/kg/day.; details: route intraperitoneal
# Mus musculus [3] = test: Antipapilloma activity was measured in mice as percentage effect by ip administration at the dose of 20 mg/kg/day.; details: route intraperitoneal
# Mus musculus [4] = test: Antipapilloma activity was measured in mice as percentage effect by ip administration at the dose of 40 mg/kg/day.; details: route intraperitoneal
# Mus musculus [5] = test: Antipapilloma activity was measured in mice as percentage effect by ip administration at the dose of 5 mg/kg/day.; details: route intraperitoneal
# Mus musculus [6] = test: Antipapilloma activity was measured in mice as percentage effect by ip administration at the dose of 80 mg/kg/day.; details: route intraperitoneal
smiles,measurement,setting,value
COC(=O)/C=C(C)/C=C/C(F)=C(C)/C=C/c1c(C)cc(OC)c(C)c1C,Dose,Mus musculus [1],50 mg/kg
same,Effect,Mus musculus [2],-35%
same,Effect,Mus musculus [3],-60%
same,Effect,Mus musculus [4],-79%
same,Effect,Mus musculus [5],-28%
COC(=O)/C=C(C)/C=C/C(F)=C(C)/C=C/c1c(Cl)cc(OC)c(C)c1C,Dose,Mus musculus [1],200 mg/kg
same,Effect,Mus musculus [4],-41%
COC(=O)/C=C(C)/C=C/C(F)=C(C)/C=C/c1c(Cl)cc(OC)c(C)c1Cl,Dose,Mus musculus [1],200 mg/kg
same,Effect,Mus musculus [6],-64%
COC(=O)/C=C(C)/C=C/C(F)=C(C)/C=C/c1c(Cl)cc(OC)c(Cl)c1Cl,Dose,Mus musculus [1],>200 mg/kg
same,Effect,Mus musculus [6],-58%
COC(=O)/C=C(C)/C=C/C(F)=C(C)/C=C/c1c(C)cc(OC)c(C)c1Cl,Dose,Mus musculus [1],50 mg/kg
same,Effect,Mus musculus [3],-56%
COC(=O)/C=C(C)/C=C/C(F)=C(C)/C=C/c1c(C)cc(C)c(Cl)c1C,Dose,Mus musculus [1],200 mg/kg
same,Effect,Mus musculus [6],-48%
